Activity calls are given as the source filed them. The rule behind the calls is not given here.
What was measured:
[1] = Inhibition of human plasma alpha-thrombin assessed as spectrozyme TH hydrolysis preincubated for 10 mins by spectrophotometric analysis; assay type: cell-free
Method in brief: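 Human plasma α-thrombin (5 nM final) with inhibitor (1−900 μM final) in 20 mM Tris-HCl pH 7.4, 100 mM NaCl, 2.5 mM CaCl2, 0.1% PEG8000, PEG20000-coated cuvettes, 10 min. Spectrozyme TH then added (30 μM final). Initial rate from A405 increase. Residual activity fitted by logistic equation with floating Hill slope, Y0, YM to give IC50.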

[2] = organism: Homo sapiens; experiment: (§1) Binding affinity to human plasma alpha-thrombin exosite-2 using spectrozyme TH as substrate after overnight incubation at 25 degC by spectrophotometric analysis in presence of 2 uM gamma'-fibrinogen peptide; assay type: cell-free
[3] = as §1; assay type: cell-free
[4] = organism: Homo sapiens; experiment: (§2) Binding affinity to human plasma alpha-thrombin exosite-2 using spectrozyme TH as substrate after overnight incubation at 25 degC by spectrophotometric analysis in presence of 20 uM heparin octasaccharide; assay type: cell-free
[5] = as §2; assay type: cell-free
[6] = Inhibition of recombinant human thrombin K235A mutant expressed in BHK cells using S2238 as substrate after overnight incubation at 25 degC
Method in brief: (§3)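 BHK-expressed, HPC4 immunoaffinity-purified thrombins, activated from prothrombin form. Active-site concentration from amidolysis and antithrombin titration. Enzyme (1.5−7.5 nM final) incubated overnight at 25 °C with inhibitor in Tris pH 7.4 buffer in coated cuvettes. Residual activity from S2238 initial rate at A405, using at least 9−10 points. Logistic fit gives IC50. Ratio is mutant IC50 over wild-type IC50.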

[7] = target: Coagulation factor X (Homo sapiens) (UniProt P00742); experiment: Inhibition of human factor 10a at 365 uM
Chain of Coagulation factor X (Homo sapiens) (P00742 41-179 limits assumed): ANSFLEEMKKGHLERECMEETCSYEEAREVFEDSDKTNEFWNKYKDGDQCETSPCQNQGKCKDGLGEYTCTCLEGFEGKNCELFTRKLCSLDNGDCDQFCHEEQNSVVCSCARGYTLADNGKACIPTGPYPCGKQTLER
Chain of Coagulation factor X (Homo sapiens) (P00742 235-488 limits assumed): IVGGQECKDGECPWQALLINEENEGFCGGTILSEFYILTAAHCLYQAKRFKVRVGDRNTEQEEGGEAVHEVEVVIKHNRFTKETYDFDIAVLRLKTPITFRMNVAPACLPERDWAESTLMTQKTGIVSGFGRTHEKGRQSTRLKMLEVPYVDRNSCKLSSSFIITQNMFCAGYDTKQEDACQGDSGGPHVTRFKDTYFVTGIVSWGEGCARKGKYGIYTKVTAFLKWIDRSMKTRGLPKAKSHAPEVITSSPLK

[8] = organism: Homo sapiens; experiment: (§4) Binding affinity to human plasma alpha-thrombin exosite-2 using spectrozyme TH as substrate after overnight incubation at 25 degC by spectrophotometric analysis in presence of 42.6 uM unfractionated heparin; assay type: cell-free
[9] = as §4; assay type: cell-free
[10] = Inhibition of recombinant human thrombin R175A mutant expressed in BHK cells using S2238 as substrate after overnight incubation at 25 degC; method in brief: as §3
[11] = Inhibition of recombinant human thrombin K240A mutant expressed in BHK cells using S2238 as substrate after overnight incubation at 25 degC; method in brief: as §3
[12] = organism: Homo sapiens; experiment: (§5) Binding affinity to human plasma alpha-thrombin exosite-1 using spectrozyme TH as substrate after overnight incubation at 25 degC by spectrophotometric analysis in presence of 15 nM hirugen peptide; assay type: cell-free
[13] = as §5; assay type: cell-free
[14] = target: Prothrombin (Homo sapiens, UniProt P00734); experiment: Inhibition of wild type recombinant human thrombin expressed in BHK cells using S2238 as substrate after overnight incubation at 25 degC; method in brief: as §3
[15] = organism: Homo sapiens; experiment: (§6) Binding affinity to human plasma alpha-thrombin exosite-2 using spectrozyme TH as substrate after overnight incubation at 25 degC by spectrophotometric analysis in presence of 25 uM unfractionated heparin; assay type: cell-free
[16] = as §6; assay type: cell-free
[17] = organism: Homo sapiens; experiment: (§7) Binding affinity to human plasma alpha-thrombin exosite-2 using spectrozyme TH as substrate after overnight incubation at 25 degC by spectrophotometric analysis in presence of 0.65 uM gamma'-fibrinogen peptide; assay type: cell-free
[18] = as §7; assay type: cell-free
[19] = target: Prothrombin (Homo sapiens, UniProt P00734, R97A); experiment: Inhibition of recombinant human thrombin R97A mutant expressed in BHK cells using S2238 as substrate after overnight incubation at 25 degC; method in brief: as §3
[20] = organism: Homo sapiens; experiment: (§8) Binding affinity to human plasma alpha-thrombin exosite-2 using spectrozyme TH as substrate after overnight incubation at 25 degC by spectrophotometric analysis in presence of 1 uM heparin octasaccharide; assay type: cell-free
[21] = as §8; assay type: cell-free
[22] = organism: Homo sapiens; experiment: (§9) Binding affinity to human plasma alpha-thrombin exosite-1 using spectrozyme TH as substrate after overnight incubation at 25 degC by spectrophotometric analysis in presence of 5 nM hirugen peptide; assay type: cell-free
[23] = as §9; assay type: cell-free
[24] = organism: Homo sapiens; experiment: (§10) Binding affinity to human plasma alpha-thrombin exosite-1 using spectrozyme TH as substrate after overnight incubation at 25 degC by spectrophotometric analysis in presence of 3 nM hirugen peptide; assay type: cell-free
[25] = as §10; assay type: cell-free
[26] = organism: Homo sapiens; experiment: (§11) Binding affinity to human plasma alpha-thrombin exosite-2 using spectrozyme TH as substrate after overnight incubation at 25 degC by spectrophotometric analysis in presence of 0.2 uM gamma'-fibrinogen peptide; assay type: cell-free
[27] = as §11; assay type: cell-free
[28] = organism: Homo sapiens; experiment: (§12) Binding affinity to human plasma alpha-thrombin exosite-2 using spectrozyme TH as substrate after overnight incubation at 25 degC by spectrophotometric analysis in presence of 6.5 uM gamma'-fibrinogen peptide; assay type: cell-free
[29] = as §12; assay type: cell-free
[30] = organism: Homo sapiens; experiment: Selectivity ratio of IC50 for recombinant human thrombin K236A mutant to IC50 for wild type recombinant human thrombin; method in brief: as §3
[31] = organism: Homo sapiens; experiment: (§13) Binding affinity to human plasma alpha-thrombin exosite-2 using spectrozyme TH as substrate after overnight incubation at 25 degC by spectrophotometric analysis in presence of 3 uM heparin octasaccharide; assay type: cell-free
[32] = as §13; assay type: cell-free
[33] = Inhibition of recombinant human thrombin K169A mutant expressed in BHK cells using S2238 as substrate after overnight incubation at 25 degC; method in brief: as §3
[34] = test system: Plasma; experiment: Anticoagulant activity in human plasma assessed as increase in activated partial […] time at 139 uM after 4 mins by fibrometric analysis relative to control; assay type: functional
Method in brief: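 Citrated human plasma, one-stage recalcification, fibrometer read-out. APTT: 90 μL plasma + 10 μL inhibitor or vehicle + prewarmed 0.2% ellagic acid, 4 min, then 25 mM CaCl2 (37 °C). PT: inhibitor + plasma 30 s at 37 °C, then prewarmed thromboplastin. Duplicates. Quadratic trend line fit gives concentration doubling clotting time versus vehicle blank.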

[35] = organism: Homo sapiens; experiment: Selectivity ratio of IC50 for recombinant human thrombin R233A mutant to IC50 for wild type recombinant human thrombin; method in brief: as §3
[36] = organism: Homo sapiens; experiment: (§14) Binding affinity to human plasma alpha-thrombin exosite-2 using spectrozyme TH as substrate after overnight incubation at 25 degC by spectrophotometric analysis in presence of 10 uM heparin octasaccharide; assay type: cell-free
[37] = as §14; assay type: cell-free
[38] = organism: Homo sapiens; experiment: Uncompetitive inhibition of human plasma alpha-thrombin using spectrozyme TH as substrate assessed as decrease in enzyme Vmax at 9.9 uM after 2 hrs at 37 degC by Michaelis-Menten equation analysis relative to control; assay type: cell-free
Method in brief: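 5 nM plasma α-thrombin with fixed inhibitor, preincubated overnight at 25 °C or 2 h at 37 °C in 20 mM Tris-HCl pH 7.4, 100 mM NaCl, 2.5 mM CaCl2, 0.1% PEG8000. Initial Spectrozyme TH (2−80 μM) hydrolysis rate read at 405 nm with under 10% substrate consumption. Michaelis−Menten fit gives KM and VMAX; error ±1 SE.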

[39] = Inhibition of recombinant human thrombin R233A mutant expressed in BHK cells using S2238 as substrate after overnight incubation at 25 degC; method in brief: as §3

IC50 ([1]; read-out: IC50): 670 nM | IC50 ([1]; read-out: pIC50 (converted)): 676 nM | pIC50(app) [2]: 5.92 | IC50 [3]: 1200 nM | pIC50(app) [4]: 5.75 | IC50 [5]: 1800 nM | IC50 [6]: 270 nM | pIC50 [6]: 6.57 | inhibition [7]: inactive | pIC50(app) [8]: 5.26 | IC50 [9]: 5600 nM | IC50 [10]: 430 nM | pIC50 [10]: 6.363 | IC50 [11]: 270 nM | pIC50 [11]: 6.57 | pIC50(app) [12]: 6.04 | IC50 [13]: 900 nM | IC50 ([14]; read-out: IC50): 260 nM | IC50 ([14]; read-out: pIC50 (converted)): 263 nM | pIC50(app) [15]: 5.42 | IC50 [16]: 3800 nM | pIC50(app) [17]: 5.95 | IC50 [18]: 1100 nM | IC50 ([19]; read-out: IC50): 370 nM | IC50 ([19]; read-out: pIC50 (converted)): 363 nM | pIC50(app) [20]: 5.87 | IC50 [21]: 1300 nM | pIC50(app) [22]: 6.1 | IC50 [23]: 800 nM | pIC50(app) [24]: 6.07 | IC50 [25]: 900 nM | pIC50(app) [26]: 5.94 | IC50 [27]: 1200 nM | pIC50(app) [28]: 5.88 | IC50 [29]: 1300 nM | Ratio IC50 [30]: 1.5 | pIC50(app) [31]: 5.87 | IC50 [32]: 1400 nM | IC50 [33]: 330 nM | pIC50 [33]: 6.48 | Ratio IC50 [35]: 3.8 | pIC50(app) [36]: 5.78 | IC50 [37]: 1600 nM | fold change (FC) [38]: 5.7 | IC50 [39]: 980 nM | pIC50 [39]: 6.01
SMILES: CCOC(=O)c1c(C)oc2cc(OC)c(OCc3oc4cc(OC)c(OCc5oc6cc(OC)c(OS(=O)(=O)[O-])cc6c5C(=O)OCC)cc4c3C(=O)OCC)cc12.[Na+]
fold change (FC) [34]: 2

Reference: ChEMBL document CHEMBL2396594, “Designing allosteric regulators of thrombin. Exosite 2 features multiple subsites that can be targeted by sulfated small molecules for inducing inhibition” (J Med Chem, 2013)
